The EternaBench riboswitch data

System: MS2 coat protein
Experiment: apparent Kd, MS2 coat protein; higher = weaker binding; RNA-MaP array; FMN 200 µM where present
Summary of the method: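 Stalled E. coli RNA polymerase produced the designs on Illumina sequencing-chip clusters. SNAP-549-labelled MS2 coat protein was added from 0.7 or 1.5 nM, doubling to 3 µM, without and then with constant ligand, in 100 mM Tris-HCl pH 7.5, 80 mM KCl, 4 mM MgCl2, BSA, DTT, yeast tRNA and Tween-20. The apparent Kd is the median of filtered per-cluster fits of green signal normalised to red-channel RNA signal and control-cluster median Fmax.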

[1] = designed as: OFF switch for flavin mononucleotide, no ligand
[2] = ligand present: flavin mononucleotide, designed as: OFF switch for flavin mononucleotide
[3] = designed as: ON switch for flavin mononucleotide, no ligand
[4] = ligand present: flavin mononucleotide, designed as: ON switch for flavin mononucleotide

| Sequence | apparent Kd [1] [nM] | apparent Kd [2] [nM] | apparent Kd [3] [nM] | apparent Kd [4] [nM] |
| --- | --- | --- | --- | --- |
| GGAUAGGACAGAGGAUAUACGUGCUAGAGAUACUAUCAAAAUUUCCUCACAUGAGGAUCACCCAUGUAGAAGGCUGUCCUAUCG | 270 | 52.1 |  |  |
| AAAUUGUGAGGAUAUCAGGUGUGCUAGCGUACUGGUACAUCUGAGAAGGCACAUGAGGAUCACCCAUGUUUCUU | 16.1 | 44.2 |  |  |
| AAAUAAAACGAUCGGCGAUCCAAACAUGAGGAUCACCCAUGUAGAAGGCACUCUACAUAGUAGAGUGAGGAUAUACGAGAUCGA | 22.1 | 584 |  |  |
| CCAGAGGUCACAGGAUAUGACUCGUCCAAAUGGUCAGAAGGGUGAAUCACAUUAUGUAUACAUGAGGAUCACCCAUGUCCUACG |  |  | 93.2 | 498 |
| UUAGGUCGAAACAUGAGGAUCACCCAUGUGUUAUAAUUAAUAUAGGAUAUGUUUAUACUUUUUGGGCAGAAGGAUGAUAUUGCU |  |  | 21.2 | 17.9 |
| AAGGUACGAGGAUAUACAUAGAUACAGAUACAUGUGGAUGUACAUGAGGAUCACCCAUGUAGAAGGCGUAUAUA | 300 | 318 |  |  |
| GCUGGUCGAGGAUAUGCAAUCGUGCUUCGGCACGUAAGGUCACAUGAGGAUCACCCAUGUAGAAGGUGACCAGC | 17.1 | 23.3 |  |  |
| GCUGCGUAUGCAGGAUAUACAUGAGGAUCACCCAUGUAACUCGAACUCUAAGCGGGUGCGCGCAUGUAGAAGGGCAGGCGAGCC | 35.5 | 51.2 |  |  |
| AGCGAGGUAGGAUAUACAUGAGGAUCACCCAUGUGCUUGCAUGGCGUGGAACGUCGAGGUAGAAGGGCCGCGCC | 24.2 | 35.7 |  |  |
| GUCAUGGUAACAGGAUAUCGUUGAUAAAAGUUAUACAUGAGGAUCACCCAUGUCCGCACUAAGGGCGAGAAGGGUUAUUAUCAC |  |  | 501 | 382 |
| UUUUUAUUUAUAGGAUAUGGAAACAUGAGGAUCACCCAUGUAUGAUAAGAUAAAUUAUGAUGUGGCCAGAAGGAUAUUAUUUUU |  |  | 31.3 | 43.7 |
| AUUAUACAUGAGGAUCACCCAUGUAAUUAAUUAAUUAAGAUCAAGGAUAUCAGCUCGAAUAGAGCUGAGAAGGUGAUCACAUGU |  |  | 330 | 287 |
| UUAUCUAUGUAAGGAUAUCGAUGAUAUACGCAUCCGACAUGAGGAUCACCCAUGUUUUAUUUUGUCGAGAAGGUACAUUGUCGG |  |  | 61.1 | 53.5 |
| AAAAUCACAUGAGGAUCACCCAUGUACCGAGUUAAGGCUACAUAGGAUAUGACAAGUAUAGCUUGUCAGAAGGGUGAGUCUCGC |  |  | 58.2 | 97.7 |
| CGAGUCAUAGCUCCUUAGCCAGCCAGAAGGGUCUACAUGAGGAUCACCCAUGUGGUCUCGAAGGGACAGGAUAUGGAGGGCGUA | 5.39 | 7.36 |  |  |
| ACAUGACAUGAGGAUCACCCAUGUGAGGAUAUGCGAAAAAAAAAAAAAAAAAAAAUUGGCAGAAGGCACAAAAU | 167 | 180 |  |  |
| AGCCUACAUGAGGAUCACCCAUGUCAGGAUAUCUCGCGGCGUGUCAAGUUCACACUGCAGAGAAGGGACUCGGG | 58.1 | 66.9 |  |  |
| CGGGCAAUGUCCGAGACAUGAGGAUCACCCAUGUUAGCAGCACAGGAUAUCAUGUUUUGUAAAGGUGAGAAGGGUGAUUGCAUC |  |  | 273 | 139 |
| AAGAAGUGAGGAUAUACAUGAGGAUCACCCAUGUUAAGAAGAAUUUUAGAGAAAGAAGGUAGAAGGCACAAGAA | 49.5 | 47.1 |  |  |
| GUGGUCAGACAUGAGGAUCACCCAUGUGGAAUAAAUAAGGCAUAGGAUAUGAAAUAUAGGAUAUAUCAGAAGGAUGGGUUGGUG |  |  | 164 | 191 |
| UUUAACGUAGCAGGAUAUUGACGACUUGGGACAUGAGGAUCACCCAUGUUGCAAGAAGGGCUUAGUCAAGACACGAGCGGUGUU | 6.54 | 8.15 |  |  |
| GCGGAUCUAGGAUAUACAUGAGGAUCACCCAUGUAAACUCUCUUGGAUGACUACUAUUGUAGAAGGAGAUAAGC | 25.4 | 41 |  |  |
| GGAGCAGGGUCAGGAUAUGUAAGUAGACGGCAAAUAGAAGGGACAUGAGGAUCACCCAUGUAACAUUAAAAUGAAGCAAGGGAG | 59.1 | 71.1 |  |  |
| AUGCUUCACACAGGAUAUACAUGAGGAUCACCCAUGUGUCCACCGUAGCUGACACGAGCUACGCUGUAGAAGGGUGUGAAGCAU | 19.3 | 52.8 |  |  |
| GGUUGGUAUGAUUGGGUAUGAUACAUGAGGAUCACCCAUGUGCAGGAUAUGUUACACUCACGAUGAUAGAAGGGUAGGGUUUGA | 305 | 270 |  |  |
| CAGUGUAGUUAGGAUAUCGGGUCGGUUGGGCGCUGAGAAGGAACUACAUGAGGAUCACCCAUGUGGGCUCUUCU | 19.5 | 37.1 |  |  |
| GUAGCAUACCGAGGAUAUUCAACCGGAAACGGAACAUGAGGAUCACCCAUGUGGCGAAAGCCUUGGGAGAAGGCGGAAUGCUAC |  |  | 77.5 | 20.6 |
| UACGUUAUACGCAACAUGAGGAUCACCCAUGUUAGCCGAUCACAGGAUAUGUUGGAGCCGGUCGGACAGAAGGGUGAGUUUGCU |  |  | 47.9 | 43.3 |

| Sequence | apparent Kd [1] [nM] | apparent Kd [2] [nM] | apparent Kd [3] [nM] | apparent Kd [4] [nM] |
| --- | --- | --- | --- | --- |
| GUUCCACAUGAGGAUCACCCAUGUGAGGAUAUGGAUUCGCUGGCCGUAGCCAGUGGAUCCAGAAGGCGCAUGAU | 39.9 | 153 |  |  |
| AUCAGCUCGUCAGGAUAUACGUCACUGCGUCAGCCGUGUGGUAAGAUCACAUGAGGAUCACCCAUGUAGAAGGGACGAGCUGAU | 16.6 | 247 |  |  |
| GAAGGGCCUCGAGGAUAUCGCUGCGGUCGUUUGACAUGAGGAUCACCCAUGUGAGAAGGCGAGGCUACUAACCAUGCCCGUUAU | 31.3 | 148 |  |  |
| GUACAUGAGCAGAAGGGCAUUUAAUUACAUUUUUAUGUUUAUCAGAUAUGCAGGAUAUGUUAAACAUGAGGAUCACCCAUGUAC |  |  | 196 | 42.6 |
| AAUAUGAGCUGGAAUAAAACCUUGACAUGAGGAUCACCCAUGUAGGAUAUCAGCACGAUAAGUGCUGAGAAGGACAACCAGCUC | 14.4 | 15.6 |  |  |
| GGAUAGGACAGAGGAUAUACGUGCUAGAGAUACUAGCAAAAUUUCCUCACAUGAGGAUCACCCAUGUAGAAGGCUGUCCUAUGG | 16.6 | 402 |  |  |
| CUGUAGUGAGGAUAUUAUUUGCAAGCCCUAGACGGCGCGAAUGAGAAGGUACAUGAGGAUCACCCAUGUGGUUG | 126 | 297 |  |  |
| GCGCUUAUACAGAAGGCCAUAUACAUGAGGAUCACCCAUGUCGAAUCUUGGAGGAUAUGUUAUUAAUUACACGCAGAUGAGCGC |  |  | 15.8 | 6.19 |
| UGCGACCUAGGAUAUACAUGAGGAUCACCCAUGUGAUUCGGUGGCGCGAUCCUUGAAAGUAGAAGGAGGAGCAA | 40.1 | 35.3 |  |  |
| UAUAUGUCAGGAUAUUAGUUGUGUUAGAAUUUAACUUCUGCUGAGAAGGGACAUGAGGAUCACCCAUGUUCCUC | 15.9 | 21.2 |  |  |
| UAAUCGUUGCAGAAGGUUAUUAUUAUAACGUGACACUUAACAUGAGGAUCACCCAUGUUUUUUAUGAAGGAUAUGCAACGGUAG | 7.07 | 7.29 |  |  |
| CGCGAACAGGCUAACAUGAGGAUCACCCAUGUGGACUCAUGGUAGGAUAUCGGGAAGGAGGAAACCGAGAAGGGCCGGUGAGCC |  |  | 498 | 359 |
| GUUUCGUGAGGAUAUGUGGCUUCGAUCGUGCGAAAAAGGCUACAGAAGGCACAUGAGGAUCACCCAUGUUCCUC | 119 | 568 |  |  |
| ACAUGAGGAUCACCCAUGUAUUUGUAGGAUAUACACAAUUAUUUAUUACUCUAAUUAAUAUGUUUGUAGAAGGACACUGCAUGA | 11.5 | 11.9 |  |  |
| AAGUUUUUACAAGGAUAUCAAUUGUUUCUAAAUUCAACAUGAGGAUCACCCAUGUAACAAUGGAGUGAGAAGGUGUGUUGGCAA |  |  | 86.8 | 141 |
| UUCCGCGUUGUAAGGAUAUCUAAUUCUUAUGAAAUAGAGAAGGUACAUGAGGAUCACCCAUGUACUUGGGACUA | 18.7 | 22.4 |  |  |
| CGAUGUUGUGUCAGGAUAUGCGUUGCGAAAGCAAUGUAGAAGGGACAUGAGGAUCACCCAUGUUCUAACCAUCG | 12.4 | 15.8 |  |  |
| AGUAUGCAGCAGGAUAUCGAUCCGCAGUAUGAUCGAGAAGGGCUGACAUGAGGAUCACCCAUGUGCGUCCUAGG | 40.1 | 167 |  |  |
| UCGUGCCGGGUUGCGAGCGACCCACAUGAGGAUCACCCAUGUAGAAGGACCAGCGUCGGCCCUUGGUAGGAUAUACAUGAACUC | 113 | 152 |  |  |
| AUUAAUUAAUUAAUACAUGAGGAUCACCCAUGUAAUAAGAUCAAGGAUAUCAGCUCGUUUAGAGCUGAGAAGGUGAUCACAUGU |  |  | 617 | 214 |
| UGUUGUUCAGGAUAUGAUGUAUAAUACAUGAGGAUCACCCAUGUAGGUCCUGAUUUGGCGUCAGAAGGGAAUGUUG | 27.7 | 31 |  |  |
| UCUGGUCGAGGAUAUACGUGACGUGCUUCGGCACGAGGUCUACAUGAGGAUCACCCAUGUAGAAGGCGACCAGA | 17.1 | 48 |  |  |
| ACAUGGUAUGUCAGGAUAUCUAACCGCAACGUUCUAGAGAAGGGACAUGAGGAUCACCCAUGUACGUUGUAAGA | 54.3 | 117 |  |  |
| GGCUUCUUCACAGGAUAUGGUUUUUUAAGUAUACAUGAGGAUCACCCAUGUCCAGAAGGGUGAGGGUCCGGCGUACAGUGUCGG |  |  | 645 | 30.4 |
| GUGCCUUGGGAGAAGGUUAUUGGCAAAGCUAUUAAAGGAUAUUCAUACCGGAAACGGACAUGAGGAUCACCCAUGUGGCACAAA |  |  | 752 | 208 |
| UUGGAGGUCGUAGGAUAUGUAGGAUAUUCCUACAUGAGGAUCACCCAUGUUGACAUGGAAGAAGGACAGAAGGACGAUGUCCAU |  |  | 367 | 6.26 |
| UAGAUACAUGAGGAUCACCCAUGUGAGGAUAUCGUUUGUACUAAUCUUUUAGUAUUUUCGAGAAGGCACAUAUA | 73.9 | 183 |  |  |
